pKi: −log10 of the molar value.
Columns and labels:
[1] = target: T1, Induced myeloid leukemia cell differentiation protein Mcl-1 (Homo sapiens, UniProt Q07820); experiment: Displacement of FITC-Bak-BH3 peptide from Mcl-1 (unknown origin) incubated for 1.5 hrs by FPA competition assay
Bcl-2-like protein 1 = Bcl-2-like protein 1 (Homo sapiens, UniProt Q07817); experiment: Displacement of FITC-Bak-BH3 peptide from Bcl-xL (unknown origin) incubated for 1.5 hrs by FPA competition assay
Procedure, shortened: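 Compounds were added as a 10-point, 3-fold serial dilution and incubated 1.5 h at room temperature. IC50 came from a four-parameter fit of the anisotropy change, was converted to Ki, and duplicate values were averaged.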

[2] = target: Apoptosis regulator Bcl-2 (Homo sapiens, UniProt P10415); experiment: Displacement of FITC-Bak-BH3 peptide from Bcl-2 (unknown origin) incubated for 1.5 hrs by FPA competition assay
Sequence of Apoptosis regulator Bcl-2 (P10415 whole entry): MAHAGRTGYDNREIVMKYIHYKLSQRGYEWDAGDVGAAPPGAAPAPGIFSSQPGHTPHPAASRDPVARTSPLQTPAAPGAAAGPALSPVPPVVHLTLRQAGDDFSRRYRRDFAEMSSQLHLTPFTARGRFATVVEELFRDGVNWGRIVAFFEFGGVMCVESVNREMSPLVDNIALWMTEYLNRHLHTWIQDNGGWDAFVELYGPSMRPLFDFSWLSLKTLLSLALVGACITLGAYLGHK
Procedure, shortened: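 Compounds were added as a 10-point, 3-fold serial dilution and incubated 1.5 h at room temperature. The anisotropy change was fitted to a four-parameter variable-slope curve for IC50, converted to Ki, and duplicates were averaged.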

[3] = target: T1, Induced myeloid leukemia cell differentiation protein Mcl-1; experiment: Binding affinity to GST-tagged Mcl-1 (unknown origin) incubated for 60 mins by TR-FRET-binding affinity assay

Sequence of Bcl-2-like protein 1 (Q07817 whole entry): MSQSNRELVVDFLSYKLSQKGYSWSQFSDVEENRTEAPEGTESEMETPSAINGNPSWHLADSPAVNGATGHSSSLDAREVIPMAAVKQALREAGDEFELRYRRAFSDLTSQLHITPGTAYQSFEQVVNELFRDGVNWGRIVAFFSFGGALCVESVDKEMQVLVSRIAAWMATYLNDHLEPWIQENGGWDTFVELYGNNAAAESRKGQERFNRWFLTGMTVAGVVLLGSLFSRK
T1 sequence (Q07820 whole entry): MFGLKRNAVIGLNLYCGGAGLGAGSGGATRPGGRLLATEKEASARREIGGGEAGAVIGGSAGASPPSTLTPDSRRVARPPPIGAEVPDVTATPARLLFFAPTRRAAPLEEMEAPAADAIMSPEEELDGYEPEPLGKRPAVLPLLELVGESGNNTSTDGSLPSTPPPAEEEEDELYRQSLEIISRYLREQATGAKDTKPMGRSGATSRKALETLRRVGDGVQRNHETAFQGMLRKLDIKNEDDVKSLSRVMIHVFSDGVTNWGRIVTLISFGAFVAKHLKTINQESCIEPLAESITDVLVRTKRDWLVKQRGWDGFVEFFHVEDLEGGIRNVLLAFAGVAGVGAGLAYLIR

SMILES | pKi [1] | pKi (Bcl-2-like protein 1) | pKi [2] | pKi [3]
O=C(O)c1c(CCCOc2cccc3ccccc23)c2cccc3c2n1CCS3 | 6.92 | < 4.70 | 5.51 | –
CC1Cn2c(C(=O)O)cc3cccc(c32)S1 (centres undefined) | 4.46 | – | – | –
O=C(O)c1cc2cccc3c2n1CCS3 | 4.29 | – | – | –
O=C(O)c1cc2cccc3c2n1CCC3 | 3.88 | – | – | –
Cc1c(C(=O)O)n2c3c(cccc13)SCC2 | 4.74 | – | – | –
Cc1c(C(=O)O)n2c3c(cccc13)CCC2 | 4.05 | – | – | –
Cc1c(C(=O)O)n2c3c(cccc13)OCC2 | 4.74 | – | – | –
O=C(O)c1c(CCOc2cccc3ccccc23)c2cccc3c2n1CCS3 | 5.52 | – | – | –
O=C(O)c1c(CCOc2cccc3ccccc23)c2cccc3c2n1CCC3 | 5.40 | < 4.70 | – | –
O=C(O)c1c(CCOc2cccc3ccccc23)c2cccc3c2n1CCO3 | 5.80 | 4.90 | – | –
O=C(O)c1c(CCCOc2cccc3ccccc23)c2cccc3c2n1CCC3 | 6.51 | < 4.70 | – | –
O=C(O)c1c(CCCOc2cccc3ccccc23)c2cccc3c2n1CCO3 | 6.96 | 5.72 | – | –
O=C(O)c1c(CCCOc2cccc3ccccc23)c2cccc3c2n1CCS3(=O)=O | 7.06 | < 4.70 | – | –
O=C(O)c1c(CCCOc2cccc3ccccc23)c2cccc3c2n1CCCS3 | 6.77 | 5.13 | 5.00 | –
O=C(O)c1c(CCCOc2cccc3ccccc23)c2cccc3c2n1CCC[S+]3[O-] (centres undefined) | 7.13 | < 4.70 | 4.80 | –
O=C(O)c1c(CCCOc2cccc3ccccc23)c2cccc3c2n1CCCS3(=O)=O | 7.21 | < 4.70 | 4.93 | –
O=C(O)c1c(CCCOc2cccc3c2CCCC3)c2cccc3c2n1CCS3 | 6.82 | 5.52 | – | –
O=C(O)c1c(CCCOc2ccc(Cl)c3ccccc23)c2cccc3c2n1CCS3 | – | 5.33 | 5.96 | –
O=C(O)c1c(CCCOc2ccc3c(c2)CCCC3)c2cccc3c2n1CCS3 | 6.39 | < 4.70 | 5.36 | –
Cc1cc(OCCCc2c(C(=O)O)n3c4c(cccc24)SCC3)ccc1Cl | 6.68 | < 4.70 | 5.20 | –
Cc1cc(OCCCc2c(C(=O)O)n3c4c(cccc24)SCC3)cc(C)c1Cl | – | < 4.70 | 5.64 | –
Cc1cc(OCCCc2c(C(=O)O)n3c4c(cccc24)CCC3)cc(C)c1Cl | 6.96 | – | – | –
Cc1cc(OCCCc2c(C(=O)O)n3c4c(cccc24)OCC3)cc(C)c1Cl | 7.19 | – | – | –
Cc1cc(OCCCc2c(C(=O)O)n3c4c(cccc24)SCCC3)cc(C)c1Cl | – | < 4.70 | – | –
Cc1cc(OCCCc2c(C(=O)O)n3c4c(c(Cl)ccc24)CCC3)cc(C)c1Cl | 8.52 | 5.28 | – | –
Cc1cc(OCCCc2c(C(=O)O)n3c4c(c(Cl)ccc24)OCC3)cc(C)c1Cl | – | < 4.70 | – | –
COCCCc1c(C(=O)O)n(CCN2CCOCC2)c2c(-c3c(C)nn(C)c3COc3ccc(N4CCN(S(=O)(=O)N(C)C)CC4)cc3)cccc12 | – | – | – | 9.34
O=C(O)c1cc2ccccc2[nH]1 [INDOLE-2-CARBOXYLIC ACID] | < 3.00 | – | – | –

Reference: ChEMBL document CHEMBL3425420 (J Med Chem, 2015)
